Results pooled from the literature.
Protocols differ between the studies behind these lines.
Target: Serine/threonine-protein kinase PLK1 (PLK1, Homo sapiens, UniProt P53350)

FC(F)(F)Oc1cccc(-c2cnc3ccc(-c4ccncc4)nn23)c1
remaining binding (cell-free assay, competition with immobilised ligand; 5 µM): 93%

O=C(N[C@H]1CCCCC/C=C\C2C[C@@]2(C(=O)O)NC(=O)[C@@H]2C[C@@H](Oc3ccncc3)CN2C1=O)OC1CCCC1 (stereo partly shown)
remaining binding (binding, competition with immobilised ligand; 1 µM): 71%

N#Cc1ccccc1CSc1nnc2c(n1)[nH]c1ccccc12
remaining binding (binding, competition with immobilised ligand; 10 µM): 94%

C[C@@H](c1cccc(C#N)c1)n1cc(Cl)cc(C(N)=O)c1=N
remaining binding (cell-free assay, competition with immobilised ligand; 1 µM): 98%

COc1ccnn2ncc(-c3ccnc(N(C)C)n3)c12
remaining binding (binding; 1 µM): 94%

CCCOc1ccc([C@H]2[C@H](C(=O)O)[C@@H](c3ccc4c(c3)OCO4)CN2CC(=O)Nc2c(CC)cccc2CC)cc1
remaining binding (cell-free assay, competition with immobilised ligand; 1 µM): 80%

O=C(c1ccc(Nc2ncc(Cl)c(-c3ccc(Cl)s3)n2)cc1)N1CCC(N2CCCC2)CC1
remaining binding (binding, competition with immobilised ligand; 1 µM): 61%

CNC(=O)c1ccccc1Nc1cc(Nc2ccc(N3CCOCC3)cc2OC)ncc1C(F)(F)F
remaining binding (binding, competition with immobilised ligand; 1 µM): < 10%

O=C(c1ccc(Nc2nccc(-c3cc4ccccc4s3)n2)cc1)N1CCC(N2CCCC2)CC1
remaining binding (binding, competition with immobilised ligand; 1 µM): 89%

C[C@@H]1CCN(c2nccc(-c3cnn4ncccc34)n2)C1
remaining binding (binding; 1 µM): 76%

O=C(NCCCN1CCOCC1)c1ccc(Nc2ncc(Cl)c(-c3ccc(Cl)s3)n2)cc1
remaining binding (binding, competition with immobilised ligand; 1 µM): 22%

c1cncc(-c2cccc(Nc3nccc(NC4CCCCC4)n3)c2)c1
remaining binding (binding, competition with immobilised ligand; 10 µM): 78%

O=C(Nc1c[nH]nc1C(=O)NC1CCNCC1)c1cc(F)cc(F)c1
remaining binding (binding, competition with immobilised ligand; 1 µM): 100%

COc1cnc(Nc2cccc(S(N)(=O)=O)c2)nc1N1CCN(c2ccccc2)CC1
remaining binding (binding, competition with immobilised ligand; 1 µM): 79%

CN(C(=O)c1ccccc1)c1cc(N(C)c2ccc3c(c2)CCc2ccc(C(=O)NCCN4CCOCC4)cc2C3=O)ccc1F
remaining binding (cell-free assay, competition with immobilised ligand; 1 µM): 100%

CC1CCCN1c1nccc(-c2cnn3ncccc23)n1 (stereo not shown)
remaining binding (binding; 1 µM): 100%

Nc1cnc(N2CCc3cc(S(=O)(=O)Nc4c(F)cc(Cl)cc4F)cc(N4CCCC4=O)c32)nc1
remaining binding (cell-free assay, competition with immobilised ligand; 1 µM): 100%

C[C@@H]1CN(c2ccc3ncc(-c4ccc5[nH]nc(C6CC6)c5c4)n3n2)C[C@H](C)O1
remaining binding (binding, competition with immobilised ligand; 0.5 µM): 96%

N#Cc1ccc(Nc2ccc3[nH]c(=O)[nH]c3c2)c(Cl)c1
remaining binding (cell-free assay, competition with immobilised ligand; 1 µM): 100%

CN(c1nccc(-c2cnn3ncccc23)n1)C1CC1
remaining binding (binding; 1 µM): 100%

CCC(=O)N[C@@H]1CC[C@H](C(=O)N(C)c2ccc(-c3nc4ccccc4o3)cc2)C1
remaining binding (cell-free assay, competition with immobilised ligand; 1 µM): 95%

CN(C)c1nccc(-c2cnc3ncccn23)n1
remaining binding (binding; 1 µM): 69%

CO[C@@H](C)c1c(Nc2ccc([C@@H](N(C)C(=O)C3CCS(=O)(=O)CC3)C(F)(F)F)cc2)cnc2cc(Cl)nn12
remaining binding (cell-free assay, competition with immobilised ligand; 1 µM): 87%

C[C@@H](c1ccc(-n2cnc3c(N)ncnc32)cc1)N1CCc2nn(C)c(Cc3ccccc3)c2C1=O
remaining binding (binding, competition with immobilised ligand; 0.1 µM): 86%

Cc1cnn2ncc(-c3ccnc(N(C)C)n3)c2c1
remaining binding (binding; 1 µM): 84%
